From ChEMBL document CHEMBL1125795, “Substrate analogue renin inhibitors containing replacements of histidine in P2 or isosteres of the amide bond between P3 and P2 sites” (J Med Chem, 1991) come the findings set out here.

Starred links: 1 amine or outer side, 2 acyl side, 3 side chain; linkers in the order of their positions; H or OH if unused. Non-standard residues stand in square brackets, D forms with d. Residues, ends and D or L forms follow the SMILES beside them. *: point of attachment. X1 = CC(C)C[C@H](N[*:1])[C@@H](O)C[C@H](C(=O)[*:2])C(C)C; Boc = CC(C)(C)OC(=O)*

The target in test [1] is T1, Renin (Homo sapiens, UniProt P00797).
T1 sequence (P00797 whole entry): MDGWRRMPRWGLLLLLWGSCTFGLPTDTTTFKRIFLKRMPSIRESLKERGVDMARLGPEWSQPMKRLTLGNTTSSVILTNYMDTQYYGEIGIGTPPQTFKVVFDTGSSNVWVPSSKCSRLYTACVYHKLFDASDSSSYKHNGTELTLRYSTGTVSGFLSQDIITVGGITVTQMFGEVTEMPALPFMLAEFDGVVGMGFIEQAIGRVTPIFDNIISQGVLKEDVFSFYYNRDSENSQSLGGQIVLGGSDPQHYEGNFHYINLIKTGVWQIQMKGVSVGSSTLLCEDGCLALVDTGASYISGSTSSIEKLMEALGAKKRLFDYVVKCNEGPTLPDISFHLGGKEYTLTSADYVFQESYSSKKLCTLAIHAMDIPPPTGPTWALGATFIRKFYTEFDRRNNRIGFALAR
The test can be described thus: The compound was tested in vitro for inhibitory activity against human renin. The method, boiled down: (§1)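 Endogenous renin and angiotensinogen in human EDTA plasma; incubation mixture of 76 mM maleate pH 5.5, 7.2 mM EDTA, 1% DMSO, 8.3 mM 8-hydroxyquinoline; 2 h at 37 °C, then on ice; angiotensin I measured by radioimmunoassay. At least three inhibitor concentrations bracketing the IC50; IC50 calculated from percent inhibition.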

In the next test the target is Pepsin A (Sus scrofa, UniProt P00791). The test can be described thus: In vitro inhibitory activity against porcine Pepsin. In a few lines: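 Porcine pepsin (20 units) digesting hemoglobin at pH 1.8, 10 min, 35.5 °C. Released TCA-soluble peptides measured at 280 nm; IC50 is the concentration halving peptide liberation.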
The next test has as its target T2, Cathepsin D (Bos taurus, UniProt P80209).
T2 sequence (P80209 whole entry): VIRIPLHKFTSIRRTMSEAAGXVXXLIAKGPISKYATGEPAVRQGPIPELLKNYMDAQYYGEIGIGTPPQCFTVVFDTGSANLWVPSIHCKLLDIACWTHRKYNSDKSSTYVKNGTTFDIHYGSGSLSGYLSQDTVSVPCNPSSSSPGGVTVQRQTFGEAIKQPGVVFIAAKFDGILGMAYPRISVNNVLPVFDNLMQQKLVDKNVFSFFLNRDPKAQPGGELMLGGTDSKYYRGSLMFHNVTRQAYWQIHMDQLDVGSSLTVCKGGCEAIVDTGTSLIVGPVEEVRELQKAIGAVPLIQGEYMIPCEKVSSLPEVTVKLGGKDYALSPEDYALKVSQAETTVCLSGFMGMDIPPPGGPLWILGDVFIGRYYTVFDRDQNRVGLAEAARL
The test can be described thus: In vitro inhibitory activity against bovine Cathepsin D. The method, boiled down:
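Bovine cathepsin D (100 munits) acting on hemoglobin at pH 3.2, 20 min, 37 °C. TCA-soluble peptides released were read by absorbance at 280 nm; IC50 taken as the concentration giving 50% inhibition of peptide liberation.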

In test [2] the target is T1, Renin. The test can be described thus: Compound was tested in vitro for inhibitory activity against human renin. The method, boiled down:
as §1

Sequence of Pepsin A (P00791 whole entry): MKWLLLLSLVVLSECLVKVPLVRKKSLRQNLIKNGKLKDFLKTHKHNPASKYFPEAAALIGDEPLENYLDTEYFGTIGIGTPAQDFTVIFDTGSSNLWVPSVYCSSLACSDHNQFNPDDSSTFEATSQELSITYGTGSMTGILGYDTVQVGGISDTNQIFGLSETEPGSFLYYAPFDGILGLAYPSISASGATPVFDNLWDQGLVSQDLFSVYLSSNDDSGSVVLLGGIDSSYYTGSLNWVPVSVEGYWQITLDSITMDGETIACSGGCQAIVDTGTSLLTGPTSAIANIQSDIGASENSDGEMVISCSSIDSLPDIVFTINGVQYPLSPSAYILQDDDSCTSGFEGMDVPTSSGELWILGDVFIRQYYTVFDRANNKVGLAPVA

On Renin [1], `CC[C@H](C)[C@H](NC(=O)[C@@H](C[C@H](O)[C@H](CC(C)C)NC(=O)[C@H](Cc1c[nH]cn1)NC(=O)[C@H](Cc1ccccc1)NC(=O)OC(C)(C)C)C(C)C)C(=O)N[C@@H](Cc1c[nH]cn1)C(=O)O` (Boc-FH[X1]IH-OH) registered an IC50 of 0.0024 µM.

Regarding `CC[C@H](C)[C@H](NC(=O)[C@@H](C[C@H](O)[C@H](CC(C)C)NC(=O)CCC(=O)[C@H](Cc1ccccc1)NC(=O)OC(C)(C)C)C(C)C)C(=O)NCc1cnc(C)nc1N`, the IC50 stood at 12 µM against Pepsin A, 8 µM on Cathepsin D and 0.0051 µM against Renin [2].

As to `CC[C@H](C)[C@H](NC(=O)C[C@H](O)[C@H](CC1CCCCC1)NC(=O)CSCC(=O)[C@H](Cc1ccccc1)NC(=O)OC(C)(C)C)C(=O)NCc1cnc(C)nc1N`, the results for the half-maximal inhibitory concentration (IC50) on Pepsin A, against Cathepsin D and on Renin [2] were 53 µM, 28 µM and 0.0021 µM, respectively.

Broadly, the IC50 is the concentration needed to halve the response being measured. Low values mean higher potency, high ones lower potency.
